# Laboratory results published in ChEMBL document CHEMBL4038284, “Synthesis of novel quinoline-based 4,5-dihydro-1H-pyrazoles as potential anticancer, antifungal, antibacterial and antiprotozoal agents” (Eur J Med Chem, 2017).
# Active and inactive are the calls of the source. The calls are words filed in the database; no cut-off is given here.
# How the values were obtained:
# [1] = system: OVCAR-4; assay: Growth inhibition of human OVCAR4 cells at 10 uM incubated for 48 hrs by sulforhodamine B assay; assay type: functional, cell-based
# Procedure, shortened: (§1)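 NCI 60-line panel, single 10 μM dose. Cells were grown in RPMI-1640 with 5% FBS and 2 mM L-glutamine and pre-incubated 24 h before compound addition (DMSO stock). Exposure was 48 h at 37 °C, 5% CO2. Cells were fixed with cold TCA (10% final), stained with 0.4% SRB, bound dye dissolved in 10 mM Tris base, A515 read. Growth was taken relative to time-zero and untreated control plates.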
# [2] = system: SNB-19; assay: Growth inhibition of human SNB19 cells at 10 uM incubated for 48 hrs by sulforhodamine B assay; assay type: functional, cell-based
# Procedure, shortened: (§2)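 NCI-60 single-dose screen at 10 µM for 48 h. Cells were grown in RPMI-1640 with 5% FBS and 2 mM L-glutamine and preincubated 24 h before compound. Time-zero plates were TCA-fixed at compound addition. After exposure, cells were TCA-fixed, stained with SRB and read at 515 nm. Percentage growth was calculated against time-zero and untreated-control absorbances.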
# [3] = system: SK-MEL-5; assay: Growth inhibition of human SK-MEL-5 cells at 10 uM incubated for 48 hrs by sulforhodamine B assay; assay type: functional, cell-based; procedure, shortened: as §2
# [4] = system: Klebsiella pneumoniae; assay: Antibacterial activity against ESBL positive Klebsiella pneumoniae ATCC 700603 after 24 hrs by resazurin dye based microdilution assay; assay type: functional; conditions: Klebsiella pneumoniae, 700603, 24 h
# Procedure, shortened: (§3)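 MIC taken as the lowest concentration giving visible inhibition and/or by resazurin (1 mg/mL). Gentamicin was the control. Run in duplicate, repeated at least three times.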
# [5] = system: NCI-H460; assay: Growth inhibition of human NCI-H460 cells at 10 uM incubated for 48 hrs by sulforhodamine B assay; assay type: functional, cell-based; procedure, shortened: as §1
# [6] = system: SK-MEL-2; assay: Growth inhibition of human SK-MEL-2 cells at 10 uM incubated for 48 hrs by sulforhodamine B assay; assay type: functional, cell-based; procedure, shortened: as §2
# [7] = system: NCI/ADR-RES; assay: Growth inhibition of human NCI/ADR-RES cells at 10 uM incubated for 48 hrs by sulforhodamine B assay; assay type: functional, cell-based; procedure, shortened: as §1
# [8] = system: Candida albicans; assay: Growth inhibition of Candida albicans ATCC 10231 at 31.25 ug/ml incubated for 48 hrs under dark condition by broth microdilution method relative to control; assay type: functional; conditions: ATCC 10231, 48 h, read-out: GI
# Procedure, shortened: (§4)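 CLSI M27-A3 broth microdilution in RPMI-1640, DMSO ≤1%. Inoculum 1-5 × 10^3 CFU/mL. Incubated 48 h at 30 °C, dark. % inhibition = 100 − (OD405 test − sterility control)/(OD405 growth control − sterility control), with growth and sterility control wells. Triplicate.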
# [9] = system: NCI-H322M; assay: Growth inhibition of human NCI-H322M cells at 10 uM incubated for 48 hrs by sulforhodamine B assay; assay type: functional, cell-based; procedure, shortened: as §1
# [10] = system: OVCAR-3; assay: Growth inhibition of human OVCAR3 cells at 10 uM incubated for 48 hrs by sulforhodamine B assay; assay type: functional, cell-based; procedure, shortened: as §1
# [11] = system: EKVX; assay: Growth inhibition of human EKVX cells at 10 uM incubated for 48 hrs by sulforhodamine B assay; assay type: functional, cell-based
# Procedure, shortened: (§5)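 NCI 60-cell-line screen at a single 10 µM dose. Cells in RPMI-1640 with 5% FBS and 2 mM L-glutamine, pre-incubated 24 h, then treated for 48 h at 37 °C. TCA fixation, sulforhodamine B staining, absorbance at 515 nm. Percentage growth calculated against time-zero and untreated controls.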
# [12] = system: Cryptococcus neoformans; assay: Growth inhibition of Cryptococcus neoformans ATCC 32264 at 3.4 ug/ml incubated for 48 hrs under dark condition by broth microdilution method relative to control; assay type: functional; conditions: ATCC 32264, 48 h, read-out: GI
# [13] = system: ACHN; assay: Growth inhibition of human ACHN cells at 10 uM incubated for 48 hrs by sulforhodamine B assay; assay type: functional, cell-based; procedure, shortened: as §5
# [14] = system: U-937; assay: Cytotoxicity against human U937 cells after 72 hrs by MTT assay; assay type: cell-based; conditions: u-937, 72 h
# Procedure, shortened: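 Exponentially growing U-937 at 1 × 10^5 cells/mL in RPMI-1640 with 10% FBS were exposed to 200, 50, 12.5 and 3.125 µg/mL for 72 h at 37 °C, 5% CO2. MTT for 3 h, stopped with isopropanol/SDS, formazan read at 570 nm, blank-corrected. LC50 by Probit from % viability against untreated cells. Triplicate, at least two independent experiments.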
# [15] = system: OVCAR-8; assay: Growth inhibition of human OVCAR8 cells at 10 uM incubated for 48 hrs by sulforhodamine B assay; assay type: functional, cell-based; procedure, shortened: as §1
# [16] = system: RPMI-8226; assay: Growth inhibition of human RPMI8226 cells at 10 uM incubated for 48 hrs by sulforhodamine B assay; assay type: functional, cell-based; procedure, shortened: as §1
# [17] = system: HCT-15; assay: Growth inhibition of human HCT15 cells at 10 uM incubated for 48 hrs by sulforhodamine B assay; assay type: functional, cell-based; procedure, shortened: as §5
# [18] = system: Klebsiella pneumoniae; assay: Antibacterial activity against carbapenemase positive Klebsiella pneumoniae BAA 1705 after 24 hrs by resazurin dye based microdilution assay; assay type: functional; conditions: BAA 1705, 24 h; procedure, shortened: as §3
# [19] = system: Hs-578T; assay: Growth inhibition of human Hs578T cells at 10 uM incubated for 48 hrs by sulforhodamine B assay; assay type: functional, cell-based; procedure, shortened: as §1
# [20] = system: Cryptococcus neoformans; assay: Growth inhibition of Cryptococcus neoformans ATCC 32264 at 125 ug/ml incubated for 48 hrs under dark condition by broth microdilution method relative to control; assay type: functional; conditions: ATCC 32264, 48 h, read-out: GI; procedure, shortened: as §4
# [21] = system: SW-620; assay: Growth inhibition of human SW620 cells at 10 uM incubated for 48 hrs by sulforhodamine B assay; assay type: functional, cell-based; procedure, shortened: as §2
# [22] = system: NCI-H23; assay: Growth inhibition of human NCI-H23 cells at 10 uM incubated for 48 hrs by sulforhodamine B assay; assay type: functional, cell-based; procedure, shortened: as §1
# [23] = system: HCC 2998; assay: Growth inhibition of human HCC2998 cells at 10 uM incubated for 48 hrs by sulforhodamine B assay; assay type: functional, cell-based; procedure, shortened: as §5
# [24] = system: Candida albicans; assay: Growth inhibition of Candida albicans ATCC 10231 at 250 ug/ml incubated for 48 hrs under dark condition by broth microdilution method relative to control; assay type: functional; conditions: ATCC 10231, 48 h, read-out: GI; procedure, shortened: as §4
# [25] = system: MDA-MB-435; assay: Growth inhibition of human MDA-MB-435 cells at 10 uM incubated for 48 hrs by sulforhodamine B assay; assay type: functional, cell-based; procedure, shortened: as §1
# [26] = system: CCRF-CEM; assay: Growth inhibition of human CCRF-CEM cells at 10 uM incubated for 48 hrs by sulforhodamine B assay; assay type: functional, cell-based; procedure, shortened: as §5
# [27] = system: SF-295; assay: Growth inhibition of human SF295 cells at 10 uM incubated for 48 hrs by sulforhodamine B assay; assay type: functional, cell-based; procedure, shortened: as §1
# [28] = system: IGROV-1; assay: Growth inhibition of human IGROV1 cells at 10 uM incubated for 48 hrs by sulforhodamine B assay; assay type: functional, cell-based; procedure, shortened: as §1
# [29] = system: Candida albicans; assay: Growth inhibition of Candida albicans ATCC 10231 at 7.8 ug/ml incubated for 48 hrs under dark condition by broth microdilution method relative to control; assay type: functional; conditions: ATCC 10231, 48 h, read-out: GI; procedure, shortened: as §4
# [30] = system: UACC-257; assay: Growth inhibition of human UACC257 cells at 10 uM incubated for 48 hrs by sulforhodamine B assay; assay type: functional, cell-based; procedure, shortened: as §2
# [31] = system: K562; assay: Growth inhibition of human K562 cells at 10 uM incubated for 48 hrs by sulforhodamine B assay; assay type: functional, cell-based; procedure, shortened: as §1
# [32] = system: SR; assay: Growth inhibition of human SR cells at 10 uM incubated for 48 hrs by sulforhodamine B assay; assay type: functional, cell-based; procedure, shortened: as §2
Structure (SMILES),growth inhibition (GI) [1],growth inhibition (GI) [2],growth inhibition (GI) [3],MIC [4] [µg/mL],growth inhibition (GI) [5],growth inhibition (GI) [6],growth inhibition (GI) [7],inhibition of growth at 31.25 µg/mL [8] [%],growth inhibition (GI) [9],growth inhibition (GI) [10],growth inhibition (GI) [11],inhibition of growth at 3.4 µg/mL [12] [%],growth inhibition (GI) [13],LC50 [14] [µg/mL],growth inhibition (GI) [15],growth inhibition (GI) [16],growth inhibition (GI) [17],MIC [18] [µg/mL],growth inhibition (GI) [19],inhibition of growth at 125 µg/mL [20] [%],also measured
COc1ccc(C2=NN(c3ccc(Cl)cc3)C(c3cccc(Nc4ccnc5cc(Cl)ccc45)c3)C2)cc1 (centres undefined),inactive,inactive,inactive,> 1000,inactive,inactive,inactive,1.19,inactive,inactive,inactive,7.99,inactive,> 200,inactive,inactive,inactive,> 1000,inactive,26.7,growth inhibition (GI) [21]: inactive; growth inhibition (GI) [22]: inactive; growth inhibition (GI) [23]: inactive; inhibition of growth at 250 µg/mL [24]: 3.08%; growth inhibition (GI) [25]: inactive; growth inhibition (GI) [26]: inactive; growth inhibition (GI) [27]: inactive; growth inhibition (GI) [28]: inactive; inhibition of growth at 7.8 µg/mL [29]: 0%; growth inhibition (GI) [30]: inactive; growth inhibition (GI) [31]: inactive; growth inhibition (GI) [32]: inactive
COc1ccc(C2=NN(c3ccccc3)C(c3cccc(Nc4ccnc5cc(Cl)ccc45)c3)C2)cc1 (centres undefined),inactive,inactive,inactive,> 1000,inactive,inactive,inactive,13.4,inactive,inactive,inactive,2.74,inactive,28,inactive,inactive,inactive,> 1000,inactive,16.9,growth inhibition (GI) [21]: inactive; growth inhibition (GI) [22]: inactive; growth inhibition (GI) [23]: inactive; inhibition of growth at 250 µg/mL [24]: 25.6%; growth inhibition (GI) [25]: inactive; growth inhibition (GI) [26]: inactive; growth inhibition (GI) [27]: inactive; growth inhibition (GI) [28]: inactive; inhibition of growth at 7.8 µg/mL [29]: 7.57%; growth inhibition (GI) [30]: inactive; growth inhibition (GI) [31]: inactive; growth inhibition (GI) [32]: inactive
